According to ChEMBL document CHEMBL2331240, “Focused library development of 2-phenylacrylamides as broad spectrum cytotoxic agents” (2013):
The source made the active and inactive calls. No cut-off for these calls is given here.

Legend:
HT-29 = experiment: Cytotoxicity against human HT-29 cells assessed as growth inhibition at 25 uM measured after 72 hrs by MTT assay; assay type: functional, cell-based
Procedure, shortened: (§1)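 Log-phase cells were plated in duplicate at 2500–4000 cells/well in DMEM with 10% FBS, glutamine and antibiotics, at 37 °C under 5% CO2. Drug was added 24 h after plating from a 40 mM DMSO stock, to a final 25 μM. After 72 h exposure, MTT was read at 540 nm and % growth inhibition was calculated, with 100% meaning total growth inhibition.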

SW480 = experiment: Cytotoxicity against human SW480 cells assessed as growth inhibition at 25 uM measured after 72 hrs by MTT assay; assay type: functional; settings: for inhibition of growth at 25 µM: SW480, 72 h, read-out: GI; procedure, shortened: as §1
[1] = (§2) Cytotoxicity against human BE(2)-C cells assessed as growth inhibition at 25 uM measured after 72 hrs by MTT assay; assay type: functional; settings: read-out: GI; procedure, shortened: as §1
A2780 = experiment: Cytotoxicity against human A2780 cells assessed as growth inhibition at 25 uM measured after 72 hrs by MTT assay; assay type: functional; procedure, shortened: as §1
MCF7 = experiment: Cytotoxicity against human MCF7 cells assessed as growth inhibition at 25 uM measured after 72 hrs by MTT assay; assay type: functional; settings: for inhibition of growth at 25 µM: MCF7, 72 h, read-out: GI; procedure, shortened: as §1
MIA = experiment: Cytotoxicity against human MIA cells assessed as growth inhibition at 25 uM measured after 72 hrs by MTT assay; assay type: functional; procedure, shortened: as §1
DU-145 = experiment: Cytotoxicity against human DU145 cells assessed as growth inhibition at 25 uM measured after 72 hrs by MTT assay; assay type: functional, cell-based; procedure, shortened: as §1
SJ-G2 = experiment: Cytotoxicity against human SJ-G2 cells assessed as growth inhibition at 25 uM measured after 72 hrs by MTT assay; assay type: functional, cell-based; procedure, shortened: as §1
A-431 = experiment: Cytotoxicity against human A431 cells assessed as growth inhibition at 25 uM measured after 72 hrs by MTT assay; assay type: functional, cell-based; procedure, shortened: as §1
NCI-H460 = experiment: Cytotoxicity against human H460 cells assessed as growth inhibition at 25 uM measured after 72 hrs by MTT assay; assay type: functional, cell-based; procedure, shortened: as §1
SMA = experiment: Cytotoxicity against mouse SMA cells assessed as growth inhibition at 25 uM measured after 72 hrs by MTT assay
BE(2)-C = experiment: as §2; assay type: functional; procedure, shortened: as §1

SMILES	growth inhibition (GI) (HT-29)	inhibition of growth at 25 µM (SW480) [%]	inhibition of growth at 25 µM [1] [%]	inhibition of growth at 25 µM (A2780; A2780, 72 h, read-out: GI) [%]	inhibition of growth at 25 µM (MCF7) [%]	growth inhibition (GI) (MIA)	growth inhibition (GI) (DU-145)	growth inhibition (GI) (SJ-G2)	growth inhibition (GI) (A-431)	growth inhibition (GI) (NCI-H460)	growth inhibition (GI) (SMA)	growth inhibition (GI) (A2780)	growth inhibition (GI) (SW480)	growth inhibition (GI) (BE(2)-C)	growth inhibition (GI) (MCF7)
N#C/C(=C\c1ccc(Cl)c(Cl)c1)C(=O)c1c[nH]c2ccccc12	inactive	33	33	32	42	inactive	inactive	inactive	inactive	inactive	inactive	–	–	–	–
N#C/C(=C\c1c[nH]c2ccccc12)C(=O)c1ccc[nH]1	inactive	43	49	–	56	inactive	inactive	inactive	inactive	inactive	inactive	inactive	–	–	–
N#C/C(=C\c1ccc(O)cc1)C(=O)NCc1ccc(Cl)c(Cl)c1	inactive	–	–	–	–	inactive	inactive	inactive	inactive	inactive	inactive	inactive	inactive	inactive	inactive
N#C/C(=C\c1ccc([N+](=O)[O-])cc1)C(=O)c1ccc[nH]1	inactive	–	–	–	–	inactive	inactive	inactive	inactive	inactive	inactive	inactive	inactive	inactive	inactive
COc1ccc(/C=C(\C#N)C(=O)c2ccc[nH]2)cc1	inactive	–	–	–	–	inactive	inactive	inactive	inactive	inactive	inactive	inactive	inactive	inactive	inactive
